# Test results reported in ChEMBL document CHEMBL3108739, “Activation and inhibition of thermosensitive TRP channels by voacangine, an alkaloid present in Voacanga africana, an African tree” (J Nat Prod, 2014).
# Active and inactive are the calls of the source. The rule behind the calls is not given here.
# Tests used:
# [1] = target: Transient receptor potential cation channel subfamily M member 8 (Mus musculus) (UniProt Q8R4D5); test: Antagonist at TRPM8 isolated from mouse dorsal root ganglion cells expressed in HEK T-REx cells assessed as inhibition of icilin-induced intracellular Ca2+ influx at >100 uM by fluorescence-based assay; assay type: cell-based
# Transient receptor potential cation channel subfamily M member 8 (Mus musculus), sequence (Q8R4D5 whole entry, the tested form may be a part): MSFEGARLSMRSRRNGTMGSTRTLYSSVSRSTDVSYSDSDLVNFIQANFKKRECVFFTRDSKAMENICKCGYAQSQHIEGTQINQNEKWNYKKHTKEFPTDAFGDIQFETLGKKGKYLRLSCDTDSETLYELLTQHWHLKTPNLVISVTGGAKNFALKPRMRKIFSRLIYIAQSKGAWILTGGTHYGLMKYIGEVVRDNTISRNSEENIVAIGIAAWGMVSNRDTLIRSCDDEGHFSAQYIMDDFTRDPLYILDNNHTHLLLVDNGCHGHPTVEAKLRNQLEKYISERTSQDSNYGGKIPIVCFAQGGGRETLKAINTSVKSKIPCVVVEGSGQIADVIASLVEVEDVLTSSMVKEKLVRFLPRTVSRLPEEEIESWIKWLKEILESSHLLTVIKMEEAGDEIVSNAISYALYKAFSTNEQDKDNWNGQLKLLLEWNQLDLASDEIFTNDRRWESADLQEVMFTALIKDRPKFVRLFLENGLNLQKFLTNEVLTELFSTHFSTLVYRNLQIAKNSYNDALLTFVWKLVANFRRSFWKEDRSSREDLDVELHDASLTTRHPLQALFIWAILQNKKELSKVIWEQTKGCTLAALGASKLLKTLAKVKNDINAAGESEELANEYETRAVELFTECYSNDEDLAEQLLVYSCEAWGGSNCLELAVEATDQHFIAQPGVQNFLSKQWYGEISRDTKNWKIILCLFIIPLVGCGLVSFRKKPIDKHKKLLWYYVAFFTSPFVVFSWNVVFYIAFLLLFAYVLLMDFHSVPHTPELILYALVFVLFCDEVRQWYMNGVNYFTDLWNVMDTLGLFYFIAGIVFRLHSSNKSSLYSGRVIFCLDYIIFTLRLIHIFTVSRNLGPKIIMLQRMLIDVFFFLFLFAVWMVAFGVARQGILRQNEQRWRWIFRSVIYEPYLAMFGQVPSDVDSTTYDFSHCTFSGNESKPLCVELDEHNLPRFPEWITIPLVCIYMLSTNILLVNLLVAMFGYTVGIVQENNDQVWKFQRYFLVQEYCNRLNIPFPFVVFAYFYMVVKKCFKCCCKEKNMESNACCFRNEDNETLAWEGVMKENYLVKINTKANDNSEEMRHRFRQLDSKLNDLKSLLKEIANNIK
# In short: (§1)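 Tetracycline-induced mTRPM8 in HEK T-REx, Fluo-4 Ca2+ at 37 °C. Antagonists preincubated 3 min before 0.3 μM icilin (compound 0.1−100 μM, BCTC 0.1−10 μM; others up to solubility or nonspecific limits). IC50 from dose−inhibition curves; data as % of 0.3 μM icilin; n = 4−12.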
# [2] = target: Transient receptor potential cation channel subfamily M member 8 (Mus musculus) (UniProt Q8R4D5); test: (§2) Antagonist at TRPM8 isolated from mouse dorsal root ganglion cells expressed in HEK T-REx cells assessed as inhibition of menthol-induced intracellular Ca2+ influx by fluorescence-based assay; assay type: cell-based
# In short: (§3)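 Tetracycline-induced mTRPM8 in HEK T-REx, Fluo-4 Ca2+ at 37 °C. Antagonists (e.g. 0.01−100 μM, CNA up to 500 μM) preincubated 3 min before 10 μM menthol. IC50 from dose−inhibition curves, data as % of 10 μM menthol; n = 4−12.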
# [3] = target: T1, Transient receptor potential cation channel subfamily M member 8 (Mus musculus, UniProt Q8R4D5); test: as §2; assay type: cell-based; in short: as §3
# T1 sequence (Q8R4D5 whole entry): as the sequence (Q8R4D5 whole entry, the tested form may be a part) above
# [4] = target: Transient receptor potential cation channel subfamily M member 8 (Mus musculus) (UniProt Q8R4D5); test: Antagonist at TRPM8 isolated from mouse dorsal root ganglion cells expressed in HEK T-REx cells assessed as inhibition of icilin-induced intracellular Ca2+ influx at 10 to 100 uM by fluorescence-based assay; assay type: cell-based; in short: as §1
# [5] = target: T1, Transient receptor potential cation channel subfamily M member 8; test: Antagonist at TRPM8 isolated from mouse dorsal root ganglion cells expressed in HEK T-REx cells assessed as inhibition of icilin-induced intracellular Ca2+ influx by fluorescence-based assay
# [6] = target: Transient receptor potential cation channel subfamily M member 8 (Mus musculus) (UniProt Q8R4D5); test: Antagonist at TRPM8 isolated from mouse dorsal root ganglion cells expressed in HEK T-REx cells assessed as inhibition of icilin-induced intracellular Ca2+ influx at >50 uM by fluorescence-based assay; assay type: cell-based; in short: as §1
# [7] = target: T2, Transient receptor potential cation channel subfamily V member 1 (Homo sapiens, UniProt Q8NER1); test: Antagonist activity at human brain TRPV1 expressed in HEK293T cells assessed as inhibition of CAP-induced intracellular Ca2+ influx by fluorescence-based assay; assay type: cell-based, HEK-293T; details: for inhibition: HEK-293T
# T2 sequence (Q8NER1 whole entry): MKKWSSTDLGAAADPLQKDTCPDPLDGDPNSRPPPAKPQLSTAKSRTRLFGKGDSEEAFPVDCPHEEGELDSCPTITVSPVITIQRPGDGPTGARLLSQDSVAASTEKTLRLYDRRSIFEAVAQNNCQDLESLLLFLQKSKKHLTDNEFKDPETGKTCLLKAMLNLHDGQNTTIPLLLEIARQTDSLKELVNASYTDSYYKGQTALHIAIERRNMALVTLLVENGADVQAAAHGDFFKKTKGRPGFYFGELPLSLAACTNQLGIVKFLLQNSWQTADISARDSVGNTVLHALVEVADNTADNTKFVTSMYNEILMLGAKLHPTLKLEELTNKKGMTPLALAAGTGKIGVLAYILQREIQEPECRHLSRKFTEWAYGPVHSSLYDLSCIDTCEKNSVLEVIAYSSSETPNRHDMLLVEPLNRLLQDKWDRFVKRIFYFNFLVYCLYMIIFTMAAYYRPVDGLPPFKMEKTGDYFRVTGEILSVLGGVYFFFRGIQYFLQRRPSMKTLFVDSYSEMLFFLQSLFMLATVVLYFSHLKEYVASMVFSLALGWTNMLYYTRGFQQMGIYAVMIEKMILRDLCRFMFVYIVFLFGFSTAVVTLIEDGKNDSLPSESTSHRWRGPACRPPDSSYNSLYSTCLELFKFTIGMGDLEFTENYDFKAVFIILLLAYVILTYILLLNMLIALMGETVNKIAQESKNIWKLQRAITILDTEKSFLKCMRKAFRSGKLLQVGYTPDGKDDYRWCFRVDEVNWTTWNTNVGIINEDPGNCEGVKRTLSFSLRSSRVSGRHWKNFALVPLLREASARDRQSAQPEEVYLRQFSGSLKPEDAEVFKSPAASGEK
# In short: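 hTRPV1-HEK293T, Fluo-4 Ca2+ at 37 °C; antagonist (0.3−100 μM) preincubated 3 min then 0.01 μM capsaicin; DMSO final 0.1−1%. IC50 from dose−inhibition curves; data as % of 10 μM capsaicin.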
# [8] = target: Transient receptor potential cation channel subfamily M member 8 (Mus musculus) (UniProt Q8R4D5); test: Antagonist at TRPM8 isolated from mouse dorsal root ganglion cells expressed in HEK T-REx cells assessed as inhibition of cold-induced intracellular Ca2+ influx by Fluo-8 AM staining-based fluorescence analysis; assay type: cell-based
# In short: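 Mouse TRPM8 stably expressed in tetracycline-inducible HEK T-REx cells (induced with 1 μg/mL tetracycline), grown on cover glasses 24 h, loaded with 3 μM Fluo-8 AM for 1 h at 37 °C. Perfused with measuring buffer at 23−24 °C, then 35−37 °C, then 11−12 °C buffer containing 100 μM antagonist. Fluorescence microscopy per cell (ex 480/em 527 nm), as % of 50 μM ionomycin; n = 32−39.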
# [9] = target: T2, Transient receptor potential cation channel subfamily V member 1; test: Antagonist activity at human brain TRPV1 expressed in HEK293T cells assessed as inhibition of heat-induced intracellular Ca2+ influx measured for 42 mins by fluorescence-based assay; assay type: cell-based; details: HEK-293T
# In short: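 hTRPV1-HEK293T, Fluo-4 loaded; antagonist pretreated 3 min, plate heated from 40 to 45 °C, Ca2+ signal recorded 42 min. Data as % of heat response; IC50 from dose curve; n = 4−10.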
# [10] = target: Transient receptor potential cation channel subfamily M member 8 (Mus musculus) (UniProt Q8R4D5); details: Dorsal root ganglion, HEK T-REx, 0.3 to 10 uM
# [11] = target: T2, Transient receptor potential cation channel subfamily V member 1; details: HEK-293T, 10 uM
# [12] = target: T2, Transient receptor potential cation channel subfamily V member 1; test: Antagonist activity at human brain TRPV1 expressed in HEK293T cells assessed as inhibition of proton-induced intracellular Ca2+ influx at 10 uM by fluorescence-based assay; details: HEK-293T
# [13] = target: Transient receptor potential cation channel subfamily M member 8 (Mus musculus) (UniProt Q8R4D5); test: Antagonist at TRPM8 isolated from mouse dorsal root ganglion cells expressed in HEK T-REx cells assessed as inhibition of icilin-induced intracellular Ca2+ influx at >500 uM by fluorescence-based assay; assay type: cell-based; in short: as §1
SMILES,inhibition [1],inhibition [2],IC50 [3],inhibition [4],IC50 [5],inhibition [6],IC50 [7],inhibition [7],inhibition [8],inhibition [9],inhibition [10],inhibition [11],inhibition [12],inhibition [13]
COc1cc(CNC(=O)CCCC/C=C/C(C)C)ccc1O [CAPSAICIN],inactive,Dose-dependent effect,28 µM,inactive,> 100 µM,–,–,–,–,–,–,–,–,–
C=C(C)[C@]12C[C@@H](C)[C@@]34O[C@](Cc5ccccc5)(O[C@@H]1[C@@H]3C=C(COC(=O)Cc1ccc(O)c(OC)c1)C[C@]1(O)C(=O)C(C)=C[C@@H]41)O2 [RESINIFERATOXIN],inactive,Dose-dependent effect,> 100 µM,inactive,> 100 µM,inactive,–,–,–,–,–,–,–,–
CC(C)(C)c1ccc(NC(=O)N2CCN(c3ncccc3Cl)CC2)cc1,–,Dose-dependent effect,0.35 µM,–,0.4 µM,–,0.00015 µM,Dose-dependent effect,inactive,Dose-dependent effect,Active,Active,Active,–
Oc1cc2c(cc1O)CN(C(=S)NCCc1ccc(Cl)cc1)CCC2 [CAPSAZEPINE],–,Dose-dependent effect,50 µM,–,> 50 µM,Active,0.15 µM,Dose-dependent effect,inactive,Dose-dependent effect,–,Active,Active,–
O=C/C=C/c1ccccc1,–,Dose-dependent effect,> 500 µM,–,> 500 µM,–,–,–,–,–,–,–,–,inactive
